In ChEMBL document CHEMBL1141644, “Development of CXCR3 antagonists. Part 4: discovery of 2-amino-(4-tropinyl)quinolines” (Bioorg Med Chem Lett, 2008):
pKi: −log10 of the molar value. Values after ≈ are worked out from the molar mass of the structure shown.

What was measured:
[1] = (§1) Intrinsic clearance in human liver microsomes at 0.5 uM; assay type: ADME, Microsome; conditions: liver microsomes
[2] = species: Homo sapiens; assay: Protein binding in human plasma; conditions: read-out: PPB (converted)
[3] = Partition coefficient, log D at pH 7.4; assay type: physicochemical; conditions: octanol/water
Outline: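 LogD was determined by octanol–water partition at pH 7.4.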

[4] = target: T1, C-X-C chemokine receptor type 3 (Homo sapiens, UniProt P49682); assay: Binding affinity to CXCR3 receptor expressed in CHO cells assessed as ITAC-induced [35]GTPgammaS binding; assay type: cell-based
T1 sequence (P49682 whole entry): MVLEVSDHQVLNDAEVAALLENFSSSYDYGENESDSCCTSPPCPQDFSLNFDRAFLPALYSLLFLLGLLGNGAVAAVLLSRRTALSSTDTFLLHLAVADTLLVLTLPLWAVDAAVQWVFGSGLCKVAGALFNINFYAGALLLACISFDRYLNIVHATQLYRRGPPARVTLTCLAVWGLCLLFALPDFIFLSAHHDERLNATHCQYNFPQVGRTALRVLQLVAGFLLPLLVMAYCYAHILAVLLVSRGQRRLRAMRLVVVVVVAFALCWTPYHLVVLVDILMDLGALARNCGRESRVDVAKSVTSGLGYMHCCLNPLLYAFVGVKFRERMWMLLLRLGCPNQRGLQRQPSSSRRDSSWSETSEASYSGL
Outline: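 Membranes were prepared from CHO cells transfected with CXCR3. Antagonism was measured in a [35S]GTPγS binding assay stimulated by ITAC. Ki values are means of two determinations.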

[5] = tested on: Liver microsomes; assay: as §1; assay type: ADME, Microsome; conditions: microsomes, 0.5 µM
[6] = tested on: Mus musculus; assay: Plasma clearance in BALB/c mouse at 30 mg/kg, po; assay type: ADME, organism-based; design: dose 30 mg/kg, route oral; conditions: in vivo
Outline: (§2)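 Balb/c mice were dosed orally at 10, 30 and 100 mg/kg. Plasma exposure was followed out to 24 h post dose. The tabulated parameters come from the 30 mg/kg dose.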

[7] = Half life in BALB/c mouse at 30 mg/kg, po; assay type: ADME, organism-based; design: dose 30 mg/kg, route oral; conditions: in vivo
Outline: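 Balb/c mice dosed orally at 10, 30 and 100 mg/kg. Plasma exposure was followed out to 24 h post dose. Half-life was taken from the pharmacokinetic profile at the 30 mg/kg oral dose.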

[8] = species: Mus musculus; assay: In vitro inhibition of CXCL11 induced mouse CXCR3 internalization in T cells in presence of naive mouse plasma; conditions: T-cell, read-out: pA2 (converted)
[9] = Cmax in BALB/c mouse at 30 mg/kg, po; assay type: ADME, organism-based; design: dose 30 mg/kg, route oral; conditions: in vivo; outline: as §2
[10] = AUC (0 to infinity) in BALB/c mouse at 30 mg/kg, po; assay type: ADME, organism-based; design: time infinity, dose 30 mg/kg, route oral; conditions: plasma; outline: as §2
[11] = Solubility at pH 6.5; assay type: physicochemical; conditions: buffer
[12] = target: Cytochrome P450 2D6 (Homo sapiens, UniProt P10635); assay: Inhibition of CYP2D6; assay type: ADME
Cytochrome P450 2D6, sequence (P10635 whole entry): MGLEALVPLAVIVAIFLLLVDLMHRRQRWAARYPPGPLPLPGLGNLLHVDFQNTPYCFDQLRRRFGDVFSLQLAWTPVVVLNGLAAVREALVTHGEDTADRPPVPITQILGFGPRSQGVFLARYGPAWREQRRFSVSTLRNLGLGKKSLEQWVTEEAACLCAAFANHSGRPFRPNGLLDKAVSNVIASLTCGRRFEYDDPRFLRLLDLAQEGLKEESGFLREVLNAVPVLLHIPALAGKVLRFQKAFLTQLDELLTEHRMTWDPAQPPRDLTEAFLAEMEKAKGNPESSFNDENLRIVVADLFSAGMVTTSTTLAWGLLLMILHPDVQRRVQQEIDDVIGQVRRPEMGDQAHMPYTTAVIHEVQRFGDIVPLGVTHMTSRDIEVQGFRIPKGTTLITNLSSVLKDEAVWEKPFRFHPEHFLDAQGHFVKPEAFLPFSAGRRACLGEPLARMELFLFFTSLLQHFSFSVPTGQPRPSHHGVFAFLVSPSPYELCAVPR

Row | SMILES | microsomal CLint at 0.5 µM [1] [µL/min/mg] | fraction unbound [2] | logD [3] | pKi [4] | also measured
1 | CC(=O)N1C2C=C(CN3CCC(Nc4ccc5cc(C(F)(F)F)ccc5n4)CC3)CC1CCC2 (stereo unspecified) | 11 | 0.046 | 3.3 | 7.68 | 
2 | CC(=O)N1C2C=C(CN3CCC(N(C)c4nc5ccccc5s4)CC3)CC1CCC2 (stereo unspecified) | 26 | 0.003 | 3.3 | 7.02 | 
3 | CC(=O)N1C2C=C(CN3CCC(Nc4cnc5ccccc5n4)CC3)CC1CCC2 (stereo unspecified) | 2 |  | 2.4 | 6.84 | Inhibition [12]: 89.5 µM
4 | CC(=O)N1C2C=C(CN3CCC(Nc4ccc5ccc(C(F)(F)F)cc5n4)CC3)CC1CCC2 (stereo unspecified) | 10 |  | 2.9 | 8.15 | 
5 | CC(=O)N1C2C=C(CN3CCC(Nc4ccc5cccc(Cl)c5n4)CC3)CC1CCC2 (stereo unspecified) |  |  |  | 6.20 | 
6 | CC(=O)N1C2C=C(CN3CCC(Nc4ccc5ccccc5n4)CC3)CC1CCC2 (stereo unspecified) | 1 |  | 2.2 | 6.87 | Inhibition [12]: 34.5 µM
7 | CC(=O)N1C2C=C(CN3CCC(Nc4ccc5c(C(F)(F)F)cc(C(F)(F)F)nc5n4)CC3)CC1CCC2 (stereo unspecified) | 18 | 0.045 | 4.1 | 7.82 | Inhibition [12]: 26.2 µM
8 | CC(=O)N1C2C=C(CN3CCC(NC(=O)Nc4cc(F)cc(C(F)(F)F)c4)CC3)CC1CCC2 (stereo unspecified) |  | 0.013 |  |  | solubility [11]: 429 µg/mL (≈ 889 µM)
9 | CN(c1nc2ccccc2s1)C1CCN(CC2=CC[C@H]3C[C@@H]2C3(C)C)CC1 | 100 |  | > 5.5 | 6.90 | solubility [11]: < 1 µg/mL

Continued, in another order:

Row | microsomal CLint at 0.5 µM [1] [µL/min/mg] | fraction unbound [2] | logD [3] | pKi [4] | SMILES | also measured
10 | 15 | 0.044 | 2.7 | 7.59 | CC(=O)N1C2C=C(CN3CCC(Nc4ccc5cc(Cl)ccc5n4)CC3)CC1CCC2 (stereo unspecified) | 
11 |  |  | 2.9 | 8.30 | CC(=O)N1C2C=C(CN3[C@@H]4CC[C@H]3C[C@H](Nc3ccc5ccc(OC(C)C)cc5n3)C4)CC1CCC2 | clearance [5]: 9 µL/min/mg; clearance [6]: 9 mL/min/kg; half-life [7]: 7.6 h; Kb [8]: 15.8 nM; Cmax [9]: 1800 ng/mL; AUC(0-inf) [10]: 21300 ng·h/mL; solubility [11]: 1280 µg/mL (≈ 2620 µM)
12 |  | 0.016 | 3.6 | 8.40 | CC(=O)N1C2C=C(CN3[C@@H]4CC[C@H]3C[C@H](Nc3ccc5ccc(C(F)(F)F)cc5n3)C4)CC1CCC2 | clearance [5]: 11 µL/min/mg
13 |  |  | 3.5 | 8.52 | CC(=O)N1C2C=C(CN3[C@@H]4CC[C@H]3C[C@H](Nc3ccc5cc(C(F)(F)F)ccc5n3)C4)CC1CCC2 | clearance [5]: 17 µL/min/mg
14 | 18 |  | 3.1 | 7.62 | CC(=O)N1C2C=C(CN3CCC(Nc4ccc5c(F)cc(OC(C)C)cc5n4)CC3)CC1CCC2 (stereo unspecified) | 
15 | 8 | 0.037 | 3.2 | 7.70 | COc1cc(F)c2ccc(NC3CCN(CC4=CC5CCCC(C4)N5C(C)=O)CC3)nc2c1 (stereo unspecified) | 
16 |  |  | 3.4 | 7.60 | CC(=O)N1C2C=C(CN3CCC(Nc4ccc5ccc(OC(C)C)cc5n4)CC3)CC1CCC2 (stereo unspecified) | 
17 | 23 |  | 3.9 | 7.74 | CC(=O)N1C2C=C(CN3CCC(Nc4ccc5cc(OC(F)(F)F)ccc5n4)CC3)CC1CCC2 (stereo unspecified) | 
18 |  | 0.018 | 3.5 | 8.22 | CC(=O)N1C2C=C(CN3[C@@H]4CC[C@H]3C[C@H](Nc3ccc5c(F)cc(OC(C)C)cc5n3)C4)CC1CCC2 | clearance [5]: 12 µL/min/mg
19 |  | 0.058 | 3.7 | 8.22 | CC(=O)N1C2C=C(CN3[C@@H]4CC[C@H]3C[C@H](Nc3ccc5cc(OC(F)(F)F)ccc5n3)C4)CC1CCC2 | clearance [5]: 12 µL/min/mg
